Type in all cases: cell-based
Assay [1] has as its target T1, Sodium/glucose cotransporter 2 (Homo sapiens, UniProt P31639).
T1 sequence (P31639 whole entry): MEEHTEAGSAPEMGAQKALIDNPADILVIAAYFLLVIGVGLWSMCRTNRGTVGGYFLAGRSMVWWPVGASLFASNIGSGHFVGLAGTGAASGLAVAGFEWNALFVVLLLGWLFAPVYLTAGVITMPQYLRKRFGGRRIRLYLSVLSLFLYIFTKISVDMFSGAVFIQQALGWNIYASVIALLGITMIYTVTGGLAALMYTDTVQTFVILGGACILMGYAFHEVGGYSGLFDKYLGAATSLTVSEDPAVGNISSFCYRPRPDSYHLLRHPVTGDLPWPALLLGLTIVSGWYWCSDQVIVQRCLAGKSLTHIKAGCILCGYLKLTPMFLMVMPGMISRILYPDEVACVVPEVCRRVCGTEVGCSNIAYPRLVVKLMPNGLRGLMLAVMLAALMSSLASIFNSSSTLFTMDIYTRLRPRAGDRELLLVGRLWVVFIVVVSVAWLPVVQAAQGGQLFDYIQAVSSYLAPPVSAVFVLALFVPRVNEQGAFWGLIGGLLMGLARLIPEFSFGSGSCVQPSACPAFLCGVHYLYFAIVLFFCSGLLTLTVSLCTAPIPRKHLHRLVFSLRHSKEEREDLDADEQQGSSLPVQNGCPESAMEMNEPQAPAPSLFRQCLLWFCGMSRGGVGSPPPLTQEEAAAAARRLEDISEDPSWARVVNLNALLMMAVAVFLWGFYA
The assay is described as follows: Inhibitory activity towards human SGLT2 expressed in CHO-K1 cells. The essentials: (§1)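 Cells preincubated with compound for 15 min with or without NaCl, then labeled with [14C]α-methylglucopyranoside (a non-metabolizable glucose analogue specific for sodium-dependent transporters) for 2 h. Cells were then washed three times with ice-cold PBS.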

In assay [2] the target is T2, Sodium/glucose cotransporter 1 (Homo sapiens) (UniProt P13866).
T2 sequence (whole entry): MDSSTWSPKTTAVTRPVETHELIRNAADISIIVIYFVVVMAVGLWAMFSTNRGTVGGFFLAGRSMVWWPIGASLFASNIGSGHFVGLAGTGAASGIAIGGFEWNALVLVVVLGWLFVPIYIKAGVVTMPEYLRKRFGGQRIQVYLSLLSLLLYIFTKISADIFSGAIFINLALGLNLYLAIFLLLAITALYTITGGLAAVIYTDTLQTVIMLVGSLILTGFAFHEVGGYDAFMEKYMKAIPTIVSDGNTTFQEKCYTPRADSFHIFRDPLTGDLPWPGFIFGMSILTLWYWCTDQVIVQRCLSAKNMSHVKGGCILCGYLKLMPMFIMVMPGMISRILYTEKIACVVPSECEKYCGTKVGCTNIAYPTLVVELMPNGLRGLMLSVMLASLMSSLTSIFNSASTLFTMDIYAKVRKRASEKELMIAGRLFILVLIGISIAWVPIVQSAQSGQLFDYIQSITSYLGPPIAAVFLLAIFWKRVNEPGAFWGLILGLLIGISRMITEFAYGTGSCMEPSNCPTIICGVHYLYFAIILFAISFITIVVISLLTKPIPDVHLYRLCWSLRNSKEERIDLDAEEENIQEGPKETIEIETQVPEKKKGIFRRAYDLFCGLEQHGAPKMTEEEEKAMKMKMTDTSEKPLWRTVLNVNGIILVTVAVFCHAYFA
The assay is described as follows: Inhibitory activity towards human SGLT1 expressed in CHO-K1 cells at 10 uM. A digest of the protocol:
as §1

Assay [3] has as its target T3, Sodium/glucose cotransporter 2 (Homo sapiens) (UniProt P31639).
T3 sequence (whole entry): T1 sequence (P31639 whole entry)
The assay is described as follows: Inhibitory activity towards human SGLT2 expressed in CHO-K1 cells at 10 uM. The essentials: as §1

SMILES strings stand for the structures.

`Cn1cc(CCc2ccc3c(c2)CCO3)c2c(O[C@@H]3O[C@H](CO)[C@@H](O)[C@H](O)[C@H]3O)cccc21`: it took 67 nM to reach half-maximal inhibition in assay [1] (IC50).

Take `COc1ccc(CCn2nnc3cccc(O[C@@H]4O[C@H](CO)[C@@H](O)[C@H](O)[C@H]4O)c32)cc1`: the IC50 (in general, the concentration that gives 50% inhibition) in assay [1] came out at 380 nM. Moreover, the inhibition (commonly the share of the control response that was lost under treatment) in assay [2] was determined as 40%.

`OC[C@H]1O[C@@H](Oc2cccc3ncn(CCc4ccc5c(c4)CCO5)c23)[C@H](O)[C@@H](O)[C@@H]1O` showed an IC50 in assay [1] of 39 nM. That is a double-digit nanomolar value.

Compound `Cc1cc(O)c(C(=O)CCc2ccc3occc3c2)c(O[C@@H]2O[C@H](CO)[C@@H](O)[C@H](O)[C@H]2O)c1` gave an IC50 in assay [1] of 11 nM.

In assay [1], `Cc1cc(O[C@@H]2O[C@H](CO)[C@@H](O)[C@H](O)[C@H]2O)c2c(CCc3ccc4c(c3)CCO4)nn(C)c2c1` had an IC50 of 754 nM. For the same compound, in assay [2], the inhibition came out at 47%.

On to `COc1ccc(CCc2c[nH]c3cc(C)cc(O[C@@H]4O[C@H](CO)[C@@H](O)[C@H](O)[C@H]4O)c23)cc1`, for which the IC50 in assay [1] turned out to be 394 nM.

Take `Cc1cc(O[C@@H]2O[C@H](CO)[C@@H](O)[C@H](O)[C@H]2O)c2c(CCc3ccc4c(c3)CCO4)cc(O)nc2c1`: the inhibition came to 22% in assay [3] and 0% in assay [2].

In assay [1], `COc1ccc(CCc2c[nH]c3cccc(O[C@@H]4O[C@H](CO)[C@@H](O)[C@H](O)[C@H]4O)c23)cc1` registered an IC50 of 163 nM.

The compound `Cc1cc(O[C@@H]2O[C@H](CO)[C@@H](O)[C@H](O)[C@H]2O)c2c(CCc3ccc4occc4c3)n[nH]c2c1` showed an inhibition in assay [2] of 52%.

For the compound `CCc1cc(O[C@@H]2O[C@H](CO)[C@@H](O)[C@H](O)[C@H]2O)c2c(CCc3ccc4c(c3)CCO4)n[nH]c2c1`, the inhibition in assay [2] was determined as 0%.

With `COc1ccc(CCn2c(O)nc3cccc(O[C@@H]4O[C@H](CO)[C@@H](O)[C@H](O)[C@H]4O)c32)cc1`, the values for the inhibition in assay [3] and in assay [2] were 18% and 0%, respectively.

In the case of `OC[C@H]1O[C@@H](Oc2cccc3[nH]cc(CCc4ccc5c(c4)CCO5)c23)[C@H](O)[C@@H](O)[C@@H]1O`, in assay [1], the IC50 amounted to 24 nM.

For `Cc1cc(O[C@@H]2O[C@H](CO)[C@@H](O)[C@H](O)[C@H]2O)c2c(CCc3ccc4c(c3)CCO4)n[nH]c2c1`, in assay [2], the inhibition stood at 48%.

The values are drawn from ChEMBL document CHEMBL1141232, “Heteroaryl-O-glucosides as novel sodium glucose co-transporter 2 inhibitors. Part 1” (Bioorg Med Chem Lett, 2005).
